According to ChEMBL document CHEMBL1153847, “Synthesis and in vitro cytotoxic evaluation of novel 3,4,5-trimethoxyphenyl substituted beta-carboline derivatives” (Eur J Med Chem, 2009):

Legend:
Format in all cases: functional, cell-based
HepG2 = assay: Cytotoxicity against human HepG2 cells by MTT assay
Outline: (§1)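 Cells grown in RPMI-1640 with 10% (v/v) fetal calf serum, penicillin and streptomycin, at 37 °C in humidified 5% CO2. Compounds dissolved as DMSO stocks, with final DMSO in the medium at 2% (v/v) or lower. Run in 96-well microtitre cultures with MTT staining, following a published procedure with slight modification.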

HeLa = assay: Cytotoxicity against human HeLa cells by MTT assay; outline: as §1
MCF7 = assay: Cytotoxicity against human MCF7 cells by MTT assay; outline: as §1
Bel-7402 = assay: Cytotoxicity against human Bel7402 cells by MTT assay; outline: as §1
BGC-823 = assay: Cytotoxicity against human BGC823 cells by MTT assay; outline: as §1

| SMILES | IC50 (HepG2) [µM] | IC50 (HeLa) [µM] | IC50 (MCF7) [µM] | IC50 (Bel-7402) [µM] | IC50 (BGC-823) [µM] |
| --- | --- | --- | --- | --- | --- |
| CCCCn1c2ccccc2c2cc(C(=O)NCCO)nc(-c3cc(OC)c(OC)c(OC)c3)c21 | 87.4 | > 100 | 31.6 | > 100 | 37.2 |
| COc1cc(-c2nccc3c2[nH]c2ccccc23)cc(OC)c1OC | 63.2 | 19.6 | 31.7 | 43.8 | 43.1 |
| CCOC(=O)c1cc2c([nH]c3ccccc32)c(-c2cc(OC)c(OC)c(OC)c2)n1 | > 100 | > 100 | 92.3 | > 100 | 96.6 |
| COc1cc(-c2nc(C=O)cc3c4ccccc4n(CCCc4ccccc4)c23)cc(OC)c1OC | > 100 | > 100 | > 100 | > 100 | > 100 |
| COc1cc(-c2nc(CO)cc3c4ccccc4n(CCCc4ccccc4)c23)cc(OC)c1OC | > 100 | > 100 | > 100 | > 100 | > 100 |
| COc1cc(-c2nc(C=O)cc3c4ccccc4n(C)c23)cc(OC)c1OC | > 100 | > 100 | > 100 | > 100 | > 100 |
| CCn1c2ccccc2c2ccnc(-c3cc(OC)c(OC)c(OC)c3)c21 | > 100 | 50.9 | 72.7 | 43.9 | 35.2 |
| COc1cc(-c2nc(C(=O)NCCO)cc3c4ccccc4n(C)c23)cc(OC)c1OC | > 100 | > 100 | 95.5 | > 100 | 90.9 |
| CCn1c2ccccc2c2cc(C=O)nc(-c3cc(OC)c(OC)c(OC)c3)c21 | > 100 | > 100 | > 100 | > 100 | > 100 |
| CCn1c2ccccc2c2cc(C(=O)O)nc(-c3cc(OC)c(OC)c(OC)c3)c21 | > 100 | > 100 | > 100 | 61.4 | 66.5 |
| CCOC(=O)c1cc2c3ccccc3n(CCCc3ccccc3)c2c(-c2cc(OC)c(OC)c(OC)c2)n1 | > 100 | > 100 | > 100 | > 100 | 95.4 |
| CCCCn1c2ccccc2c2cc(C=O)nc(-c3cc(OC)c(OC)c(OC)c3)c21 | > 100 | > 100 | > 100 | > 100 | > 100 |
| COc1cc(-c2nccc3c4ccccc4n(C)c23)cc(OC)c1OC | 86.8 | 71.8 | 74.2 | 91.1 | 43.2 |
| COc1cc(-c2nc(CO)cc3c4ccccc4n(C)c23)cc(OC)c1OC | > 100 | > 100 | > 100 | > 100 | > 100 |
| CCCCn1c2ccccc2c2cc(C(=O)OCC)nc(-c3cc(OC)c(OC)c(OC)c3)c21 | > 100 | > 100 | 43.6 | > 100 | 27.3 |
| COc1cc(-c2nc(C(=O)O)cc3c4ccccc4n(C)c23)cc(OC)c1OC | > 100 | > 100 | > 100 | > 100 | 91.1 |
| CCOC(=O)c1cc2c3ccccc3n(CC)c2c(-c2cc(OC)c(OC)c(OC)c2)n1 | > 100 | > 100 | > 100 | > 100 | 53.2 |
| CCOC(=O)c1cc2c3ccccc3n(C)c2c(-c2cc(OC)c(OC)c(OC)c2)n1 | > 100 | > 100 | > 100 | > 100 | 56.6 |
| CCn1c2ccccc2c2cc(CO)nc(-c3cc(OC)c(OC)c(OC)c3)c21 | > 100 | > 100 | > 100 | > 100 | > 100 |
| CCCCn1c2ccccc2c2ccnc(-c3cc(OC)c(OC)c(OC)c3)c21 | 51.9 | 44.2 | 51.8 | 42.5 | 27.5 |
| CCn1c2ccccc2c2cc(C(=O)NCCO)nc(-c3cc(OC)c(OC)c(OC)c3)c21 | > 100 | > 100 | 53.8 | > 100 | 74.7 |
| COc1ccc2c(c1)[nH]c1c(C)nccc12 [HARMINE] | 46 | 60 | 72 | 54 | 68 |
| CCCCn1c2ccccc2c2cc(C(=O)O)nc(-c3cc(OC)c(OC)c(OC)c3)c21 | > 100 | > 100 | > 100 | > 100 | 51.1 |
| CCCCn1c2ccccc2c2cc(CO)nc(-c3cc(OC)c(OC)c(OC)c3)c21 | > 100 | > 100 | > 100 | > 100 | > 100 |
